The record followed here is ChEMBL document CHEMBL1152198, “C-2-aryl O-substituted HI-236 derivatives as non-nucleoside HIV-1 reverse-transcriptase inhibitors” (Bioorg Med Chem, 2008).

Usually CC50 stands for the concentration that lowers cell viability or growth by half. Usually IC50 stands for the concentration at which inhibition is half-maximal. Usually EC50 stands for the midpoint of the concentration-response curve.

The structures appear in SMILES notation.

Series [1] deals with MT2. As to the kind of experiment: Cytotoxicity against mock-infected human MT2 cells after 5 days by MTT assay. In kind it is cell-based. To be noted: mt2, 120 h. An outline of the steps:
(§1)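 Infected (Y181C, MOI 0.1) or mock-infected MT-2 cells at 1×10^5 cells/mL exposed 5 days to graded compound concentrations in RPMI 1640/10% dFBS/kanamycin, triplicate. Viability by MTT (5 h), acidified isopropanol lysis, absorbance 595 nm. CC50 read from triplicate-mean dose-response curves as concentration reducing viable cells by 50%.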
Background: Formazan colour is commonly taken as a measure of viable cells.

Series [2] addresses Human immunodeficiency virus type 1 reverse transcriptase (Human immunodeficiency virus 1, UniProt Q72547). As to the kind of experiment: Inhibition of HIV1 3B reverse transcriptase. In short, it runs like this:
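Steady-state single-nucleotide incorporation: 6 nM RT (active-site titrated) pre-incubated at least 15 min with 1 μM 5'-radiolabeled primer/template, then at least 15 min on ice with inhibitor (DMSO under 2%, DMSO-only control). Started with 5 μM dTTP and 10 mM MgCl2 (final), 15 min at 37 °C, EDTA quench. Products resolved on 20% denaturing PAGE; hyperbolic fit gives IC50.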

In series [3] the test system is Human immunodeficiency virus 1. Briefly: Antiviral activity against wild-type HIV1 3B infected in human MT2 cells assessed as inhibition of viral replication after 5 days by MTT assay. To be noted: Human immunodeficiency virus 1, 3B, MT2, 120 h.
Series [4] is described as follows: Therapeutic index, ratio of CC50 for human MT2 cells to EC50 for HIV1 3B. The format is cell-based. Particulars: read-out: Ratio CC50/EC50. In short, it runs like this:
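MT-2 cells at 1×10^5 cells/mL, HIV-III_B or mock infection at MOI 0.1, 5 days with graded compound, triplicate; MTT read-out at 595 nm. Index computed as CC50 (mock-infected cells) over EC50 (viral replication), both from dose-response curves.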

Series [5] in a line: Therapeutic index, ratio of CC50 for HIV1 Y181C mutant infected human MT2 cells to EC50 for HIV1 with reverse transcriptase Y181C mutation. In kind it is cell-based. Particulars: read-out: Ratio CC50/EC50. An outline of the steps: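 MT-2 cells (1×10^5 cells/mL), infected with Y181C mutant HIV-1 at MOI 0.1 or mock-infected, were cultured 5 days in RPMI 1640 with 10% dFBS and kanamycin at varying compound concentrations, in triplicate. MTT was added for 5 h, cells were lysed with acidified isopropanol, and A595 was read. EC50 (50% inhibition of viral replication) and CC50 (50% loss of viable cells) came from averaged dose-response curves.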

Series [6] relates to Human immunodeficiency virus 1. As to the kind of experiment: Antiviral activity against nevirapine-resistant HIV1 with reverse transcriptase Y181C mutation in human MT2 cells assessed as inhibition of viral replication after 5 days by MTT assay. The format is functional, organism-based. Particulars: Human immunodeficiency virus 1, MT2, 120 h. In short, it runs like this:
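MT-2 cells at 1×10^5 cells/mL infected at MOI 0.1 (wild-type HIV-III_B or Y181C mutant), cultured 5 days in RPMI 1640 with 10% dFBS and kanamycin across a range of compound concentrations, triplicate wells. MTT added for 5 h, cells lysed with acidified isopropanol, A595 read. EC50 taken from dose-response curves of triplicate means as concentration inhibiting viral replication by 50%.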

Series [7] relates to MT2. Briefly: Cytotoxicity against HIV1 Y181C mutant infected human MT2 cells after 5 days by MTT assay. In kind it is cell-based. Particulars: mt2, 120 h. In short, it runs like this: as §1

`C#CCOCCOc1ccc(OC)cc1CCNC(=S)Nc1ccc(Br)cn1` came in with a CC50 with MT2 [1] of 9500 nM. This compound also showed a 50% inhibitory concentration (IC50) in series [2] of 41 nM. The EC50 in series [3] was found to be 95 nM.

As for `COc1ccc(OCCO)c(CCNC(=S)Nc2ccc(Br)cn2)c1`, the CC50 in the series on MT2 [1] worked out at 1000 nM. This compound also came in with an IC50 in series [2] of 19 nM. In addition, in series [3], the EC50 stood at 12 nM. Besides, the selectivity ratio in series [4] was determined as 83.

As for `C=CCOc1ccc(OC)cc1CCNC(=S)Nc1ccc(Br)cn1`, in the series on MT2 [1], the cytotoxic concentration (CC50) amounted to 11000 nM. In addition, the EC50 in series [3] is 200 nM. In addition, the selectivity ratio in series [4] came to 55.

Regarding `CC#CCOc1ccc(OC)cc1CCNC(=S)Nc1ccc(Br)cn1`, the CC50 with MT2 [1] is 20000 nM. Further, the half-maximal effective concentration (EC50) in series [3] was determined as 270 nM. Also, in series [4], the selectivity ratio came out at 74.

As for `COc1ccc(OCCCC#N)c(CCNC(=S)Nc2ccc(Br)cn2)c1`, the CC50 with MT2 [1] is 3800 nM. The EC50 in series [3] is 50 nM. In addition, in series [4], the selectivity ratio worked out at 76.

As to `C#CCCOc1ccc(OC)cc1CCNC(=S)Nc1ccc(Br)cn1`, the CC50 with MT2 [1] was determined as 1000 nM; with MT2 [7] it was 4000 nM. The IC50 in series [2] came to 3.8 nM. Besides, the selectivity ratio in series [5] was above 20; in series [4], 38. Further, the EC50 is 26 nM in series [3] and below 200 nM in series [6].

With `COC(=O)COc1ccc(OC)cc1CCNC(=S)Nc1ccc(Br)cn1`, it took 48000 nM to reach half-maximal cytotoxicity in the series with MT2 [1] (CC50). In series [2], this compound registered an IC50 of 100 nM. Also, in series [3], the EC50 was 12000 nM. Also, the selectivity ratio in series [4] amounted to 4.

Compound `COc1ccc(OCc2ccccc2)c(CCNC(=S)Nc2ccc(Br)cn2)c1` registered a CC50 in the series on MT2 [1] of 4000 nM. In addition, in series [3], the EC50 is 220 nM. Moreover, in series [4], the selectivity ratio came out at 18.

For the compound `C#CCOCCOCCOc1ccc(OC)cc1CCNC(=S)Nc1ccc(Br)cn1`, in the series with MT2 [1], half-maximal cytotoxicity (CC50) was put at 6800 nM. Besides, the EC50 in series [3] was 390 nM. The selectivity ratio in series [4] worked out at 17.

In the series with MT2 [1], `CCCOc1ccc(OC)cc1CCNC(=S)Nc1ccc(Br)cn1` registered a CC50 of 100 nM. Also, the EC50 in series [3] came out at 95 nM. Further, in series [4], the selectivity ratio stood at 1.

Consider `C#CCOc1ccc(OC)cc1CCNC(=S)Nc1ccc(Br)cn1`, for which the CC50 with MT2 [1] was determined as 100 nM. Moreover, the EC50 in series [3] is 52 nM. Also, the selectivity ratio in series [4] came to 2.

`COc1ccc(OCCOCc2ccccc2)c(CCNC(=S)Nc2ccc(Br)cn2)c1` yielded a CC50 in the series with MT2 [1] of 5800 nM. For the same compound, the EC50 in series [3] came to 2000 nM. In series [4], the selectivity ratio was determined as 3.

On to `COc1ccc(OCCCO)c(CCNC(=S)Nc2ccc(Br)cn2)c1`, for which the midpoint of cytotoxicity with MT2 [1], the CC50, lay at 8500 nM. In addition, inhibition in series [2] was half-maximal at 24 nM (IC50). For the same compound, in series [3], the EC50 was 98 nM. The selectivity ratio in series [4] amounted to 94.

For the compound `C#CCCCOc1ccc(OC)cc1CCNC(=S)Nc1ccc(Br)cn1`, in the series on MT2 [1], the CC50 stood at 10000 nM. The IC50 in series [2] amounted to 27 nM. The EC50 in series [3] turned out to be 250 nM. Moreover, the selectivity ratio in series [4] is 40.

`COc1ccc(OCC#N)c(CCNC(=S)Nc2ccc(Br)cn2)c1` displayed a CC50 in the series with MT2 [1] of 5500 nM. In addition, in series [3], the EC50 stood at 120 nM. Also, in series [4], the selectivity ratio worked out at 46.

On to `COc1ccc(OC)c(CCNC(=S)Nc2ccc(Br)cn2)c1`, for which the CC50 in the series on MT2 [1] turned out to be 1000 nM; with MT2 [7], 18000 nM. This compound gave an IC50 in series [2] of 28 nM. The selectivity ratio came out at 15 in series [5] and 21 in series [4]. For the same compound, the EC50 in series [3] is 48 nM; in series [6] it was 1200 nM.
